Assay [1] has as its target T1, Acyl-protein thioesterase 1/2 (Mus musculus) (UniProt P97823+Q9WTL7). Briefly: Inhibition of FP-Rh binding to APT-1/2 in mouse brain membrane fraction preincubated for 1 hr followed by FP-Rh addition and measured after 1 hr by SDS-PAGE analysis. Format: cell membranes. As to conditions: time 2.0 hrs. The method, boiled down:
(§1)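 Apparent IC50 by competitive ABPP. Mouse brain cytosolic or membrane fraction (1 mg/mL) preincubated 1 h at RT with six inhibitor concentrations (1:3 serial dilution from top 30 μM or 370 nM; 100x DMSO stock), then FP-rhodamine 1 h. 12% SDS-PAGE, fluorescence at 532/568 nm. Band intensities normalized to uninhibited FP-Rh control (100%); IC50 fitted from dose-response curve.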

For assay [2], the species on record is Mus musculus. In words: Selectivity ratio of apparent IC50 for inhibition of FP-Rh binding to ABHD6 in mouse brain cytosolic fraction to apparent IC50 for inhibition of FP-Rh binding to APT-1/2 in mouse brain membrane fraction. Format: cell membranes. The gist of the method:
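Ratio of apparent IC50 values from competitive ABPP in mouse brain fractions (1 mg/mL). Each IC50 came from a 1 h inhibitor preincubation over six 1:3-diluted concentrations, then 1 h FP-rhodamine. 12% SDS-PAGE and in-gel fluorescence; band intensity normalized to uninhibited control, then fitted to a dose-response curve.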

Assay [3] deals with Acyl-protein thioesterase 1/2 (Mus musculus, UniProt P97823+Q9WTL7). In words: (§2) Inhibition of FP-Rh binding to APT-1/2 in mouse brain cytosolic fraction preincubated for 1 hr followed by FP-Rh addition and measured after 1 hr by SDS-PAGE analysis. Format: tissue-based. The method, boiled down:
as §1

Assay [4] concerns the target T2, Monoacylglycerol lipase ABHD6 (Mus musculus, UniProt Q8R2Y0).
T2 sequence (Q8R2Y0 whole entry): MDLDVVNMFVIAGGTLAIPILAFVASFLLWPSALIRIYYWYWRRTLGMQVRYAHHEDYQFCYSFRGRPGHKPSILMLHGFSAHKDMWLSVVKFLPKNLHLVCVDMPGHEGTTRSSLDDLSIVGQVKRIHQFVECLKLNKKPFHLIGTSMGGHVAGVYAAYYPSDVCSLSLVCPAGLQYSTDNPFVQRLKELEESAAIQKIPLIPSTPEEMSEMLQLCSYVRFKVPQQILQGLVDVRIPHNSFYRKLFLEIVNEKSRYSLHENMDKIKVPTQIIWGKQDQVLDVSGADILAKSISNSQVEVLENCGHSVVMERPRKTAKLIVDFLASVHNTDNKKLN
In words: Inhibition of FP-Rh binding to ABHD6 in mouse brain cytosolic fraction preincubated for 1 hr followed by FP-Rh addition and measured after 1 hr by SDS-PAGE analysis. Format: tissue-based. The method, boiled down:
as §1

The target of assay [5] is T1, Acyl-protein thioesterase 1/2 (Mus musculus). The description is as §2. Format: tissue-based. The settings on record: time 2.0 hrs. The gist of the method:
as §1

Assay [6] addresses Acyl-protein thioesterase 1/2 (Homo sapiens) (UniProt O75608+O95372). Briefly: Inhibition of FP-Rh binding to APT-1/2 in human A-431 cells at 1 uM preincubated for 2 hrs followed by compound washout and subsequent FP-Rh addition and measured after 1 hr by SDS-PAGE analysis.
In assay [7] the target is T1, Acyl-protein thioesterase 1/2 (Mus musculus). Briefly: Inhibition of APT-1/2 in mouse brain cytosolic fraction at 0.1 to 1 uM preincubated for 1 hr followed by TAMRA-alkyne addition and measured after 1 hr by SDS-PAGE analysis based click chemistry labelling method. Format: tissue-based. The settings on record: dose microM 0.1-1, time 2.0 hrs. The method, boiled down: (§3)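 Mouse brain cytosolic or membrane fraction (1 mg/mL; membrane pellet from 100,000 g spin, in 20 mM HEPES, 2 mM DTT, pH 7.2) incubated 1 h with probe added from 100x DMSO stock. CuAAC click with TAMRA-alkyne, THPTA, sodium ascorbate and CuSO4 for 1 h at room temperature; boiled in sample buffer, 12% SDS-PAGE, in-gel fluorescence.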

The target is the same in assay [8]. Briefly: Inhibition of APT-1/2 in mouse brain membrane fraction at 0.1 to 1 uM preincubated for 1 hr followed by TAMRA-alkyne addition and measured after 1 hr by SDS-PAGE analysis based click chemistry labelling method. Format: cell membranes. The settings on record: dose microM 0.1-1, time 2.0 hrs. The method, boiled down: as §3
Assay [9] shares this target. In words: Inhibition of APT-1/2 in mouse brain membrane fraction at 1 uM preincubated for 1 hr followed by TAMRA-Lys(biotin)-NH-propyne addition and measured after 1 hr click chemistry labelling based Western blot analysis. Format: cell membranes. As to conditions: time 2.0 hrs. The method, boiled down:
(§4)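 Cytosolic or membrane mouse brain fraction (1 mg/mL) treated 1 h with 1 μM probe (100x DMSO stock) or DMSO. Click with TAMRA-Lys(biotin)-NHpropyne tag, THPTA, CuSO4, ascorbate, 1 h RT. Two cold-acetone precipitations, redissolved in PBS/2% SDS, diluted to 0.4% SDS, streptavidin pull-down 1 h at 25 °C. Gel fluorescence scanned, then blotted with anti-APT-1 or anti-APT-2 (0.5 μg/mL) overnight, HRP anti-rabbit, chemiluminescence.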

Assay [10] has the same target. Briefly: Inhibition of APT-1/2 in mouse brain cytosolic fraction at 1 uM preincubated for 1 hr followed by TAMRA-Lys(biotin)-NH-propyne addition and measured after 1 hr click chemistry labelling based Western blot analysis. Format: tissue-based. The settings on record: time 2.0 hrs. The method, boiled down: as §4
For orientation: A western blot detects proteins with antibodies after separation by electrophoresis.

The text below walks through data of ChEMBL document CHEMBL4665841, “Rapid Solid-Phase Construction of Serine Hydrolase Probes Results in Selective Activity-Based Probes for Acyl Protein Thioesterases-1/2” (J Med Chem, 2020).

Activity calls are given as the source filed them. The rule behind the calls is not given here.

T1 sequence (P97823 whole entry, looked up): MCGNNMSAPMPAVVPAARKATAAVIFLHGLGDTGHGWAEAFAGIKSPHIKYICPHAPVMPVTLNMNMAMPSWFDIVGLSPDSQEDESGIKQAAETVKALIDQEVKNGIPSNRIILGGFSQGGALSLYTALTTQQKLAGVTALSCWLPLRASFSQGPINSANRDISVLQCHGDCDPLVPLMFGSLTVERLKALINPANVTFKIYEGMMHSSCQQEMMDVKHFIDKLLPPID
T1 sequence (Q9WTL7 whole entry, looked up): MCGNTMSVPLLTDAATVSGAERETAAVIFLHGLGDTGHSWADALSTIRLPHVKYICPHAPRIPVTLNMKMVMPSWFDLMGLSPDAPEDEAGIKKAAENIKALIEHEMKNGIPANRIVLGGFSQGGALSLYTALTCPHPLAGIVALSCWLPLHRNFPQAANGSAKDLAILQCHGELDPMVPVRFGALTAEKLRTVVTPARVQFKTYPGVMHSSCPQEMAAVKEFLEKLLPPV
Chain of Acyl-protein thioesterase 1/2 (Homo sapiens) (O75608 whole entry, looked up): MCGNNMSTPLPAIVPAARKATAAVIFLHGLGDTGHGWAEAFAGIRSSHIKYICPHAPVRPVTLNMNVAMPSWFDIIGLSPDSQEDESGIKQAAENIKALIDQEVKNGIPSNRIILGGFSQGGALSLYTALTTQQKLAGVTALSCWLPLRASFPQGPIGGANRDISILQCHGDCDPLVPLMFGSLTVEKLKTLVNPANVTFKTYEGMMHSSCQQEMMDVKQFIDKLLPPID
Chain of Acyl-protein thioesterase 1/2 (Homo sapiens) (O95372 whole entry, looked up): as the sequence (Q9WTL7 whole entry, looked up) above, with N154A, T193S counted along it

Turning to `[N-]=[N+]=NCCCC[C@H](NC(=O)CCCCCNC(=O)[C@H](Cc1ccccc1)NC(=O)C1CCN(C(=O)n2ccnn2)CC1)C(N)=O`, the inhibition result in [1] is “Active”. In addition, the Ratio IC50 in assay [2] is more than 65. In addition, in assay [3], the “IC50(app)” value stood at 0.46 µM. This compound returned an IC50 in assay [4] of more than 30 µM.

`[N-]=[N+]=NCCCC[C@H](NC(=O)CCCCCNC(=O)c1ccc(CN2CCN(C(=O)ON3C(=O)CCC3=O)CC2)cc1)C(N)=O`: the inhibition entry in assay [1] and in [5] was “Active” in each case.

For the compound `[N-]=[N+]=NCCCC[C@H](NC(=O)CCCCCNC(=O)CN(Cc1ccccc1)C(=O)C1CCN(C(=O)n2ccnn2)CC1)C(N)=O`, the inhibition result in assay [6], in [1], in [7], in assay [8], in assay [9] and in assay [10] was “Active” throughout. Besides, the Ratio IC50 in assay [2] was more than 2500. For the same compound, the “IC50(app)” value in assay [3] amounted to 0.0118 µM. Besides, the IC50 in assay [4] is more than 30 µM.

Turning to `[N-]=[N+]=NCCCC[C@H](NC(=O)CCCCCNC(=O)CN(Cc1ccccc1)C(=O)C1CCN(C(=O)ON2C(=O)CCC2=O)CC1)C(N)=O`, the inhibition result in assay [1] and in assay [5] was “Active” throughout.

As for `[N-]=[N+]=NCCCC[C@H](NC(=O)CCCCCNC(=O)c1ccc(CN2CCN(C(=O)n3ccnn3)CC2)cc1)C(N)=O`, the inhibition result in [6], in [1], in assay [7], in [8], in assay [9] and in assay [10] was “Active” each time. Further, the Ratio IC50 in [2] is 250. Further, the “IC50(app)” value in assay [3] is 0.0279 µM. This compound also displayed an IC50 in assay [4] of 7.4 µM.

By IC50 is commonly meant the concentration at which inhibition is half-maximal.
